From ChEMBL document CHEMBL3576863, “Structural requirements for bisphosphonate binding on hydroxyapatite: NMR study of bisphosphonate partial esters” (ACS Med Chem Lett, 2015) come the findings set out here.

Active and inactive are the calls of the source. No cut-off for these calls is given here.

One series has as its system Homo sapiens. The experiment in a line: Half life in human plasma at 1 mg/kg, iv. The series is classed as ADME, organism-based. The following applies: in vivo.
The molecule `NCCC(O)(P(=O)(O)O)P(=O)(O)O` [PAMIDRONIC ACID] gave a t1/2 of 1 h.

Test system in another series: not listed separately
The experiment in a line: Half life in human plasma at 2.5 to 4 mg/kg, iv. The series is classed as ADME, organism-based.
Settings: not given
Take `O=P(O)(O)C(Cl)(Cl)P(=O)(O)O` [CLODRONIC ACID]: the half-life is 1 h.

Test system in another series: not listed separately
Nature of the series: Half life in human plasma at 0.015 mg/kg, iv. The series is classed as ADME, organism-based.
Settings: not given
`CC(O)(P(=O)(O)O)P(=O)(O)O` [ETIDRONIC ACID] had a half-life of 1 h.

The next series has as its system Hydroxyapatite. Nature of the series: Binding affinity to hydroxyapatite at 3.6 to 10.7 mM after 1 hr by NMR analysis relative to control.
Settings: not given
The essentials: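 Hydroxyapatite (HAP) used as a synthetic bone surrogate. BP solution mixed with HAP for 1 h. Bound fraction expressed as percent of BP bound to HAP, calculated from the concentration difference of the BP solution before and after HAP incubation. Statistics by t test.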
As for `COP(=O)(OC)C(C)(O)P(=O)(O)O` (stereo unspecified), the Activity stood at 12.6%.
On the same count and under the same terms, the result for `CC(C)OP(=O)(O)C(Cl)(Cl)P(=O)(O)O` reads “inactive”; that for `COP(=O)(O)C(Cl)(Cl)P(=O)(O)O`, “inactive”; that for `CC(C)OP(=O)(OC(C)C)C(C)(O)P(=O)(O)O` (stereo unspecified), 11.4%.
As to `COP(=O)(OC)C(O)(CCCN)P(=O)(O)O` (stereo unspecified), the Activity is 21.7%.
Still for that read-out and setting: the result for `CC(=O)NCCCC(OC(C)=O)(P(=O)(O)O)P(=O)(O)O` reads 47.7%; that for `COP(=O)(O)CP(=O)(OC)OC`, “inactive”; that for `COP(=O)(O)C(O)(CCCN)P(=O)(O)O` (stereo unspecified), 31%.
With `COP(=O)(O)C(C)(O)P(=O)(O)OC` (stereo unspecified), the Activity came to 3.8%.
For `COP(=O)(O)CP(=O)(O)OC`, the outcome was inactive.
On the same count and under the same terms, the result for `COP(=O)(O)CP(=O)(O)O` reads 18.6%.
Same read-out and setting: the result for `CC(O)(P(=O)(O)O)P(=O)(O)Oc1ccccc1` (stereo unspecified) reads 48%.
Still for that read-out and setting: then `COP(=O)(O)C(C)(O)P(=O)(OC)OC` (stereo unspecified), with “inactive”; and `COP(=O)(O)C(C)(O)P(=O)(O)O` (stereo unspecified), with 55.6%.

The test system of a further series is Hydroxyapatite. The experiment in a line: Binding affinity to hydroxyapatite at 3.2 to 3.7 mM after 1 hr by NMR analysis relative to control.
Settings: not given
In outline: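 Synthetic hydroxyapatite used as a bone model. Each bisphosphonate solution was mixed with HAP for 1 h. Percent HAP-bound was calculated from the solution concentration difference before and after incubation. Statistical comparison by t test.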
Molecule `NCCCC(O)(P(=O)(O)O)P(=O)(O)O` gave an Activity of 70%.
Take `O=P(O)(O)C(Cl)(Cl)P(=O)(O)O` [CLODRONIC ACID]: the Activity amounted to 41.9%.
For the molecule `CC(O)(P(=O)(O)O)P(=O)(O)O` [ETIDRONIC ACID], the Activity is 70%.
On the same count and under the same terms, then `O=P(O)(O)CP(=O)(O)O`, with 70%.
